# In ChEMBL document CHEMBL4334445, “Caspase-Dependent Apoptosis in Prostate Cancer Cells and Zebrafish by Corchorusoside C from Streptocaulon juventas” (J Nat Prod, 2019):
# Calls of active or inactive are those of the source. The rule behind the calls is not given here.
# How the values were obtained:
# [1] = system: DU-145; assay: Induction of morphological changes in human DU145 cells assessed as apoptotic cell death at 0.003 to 0.3 uM measured upto 72 hrs by microscopic analysis; assay type: functional, cell-based
# [2] = Toxicity in 24 hrs post fertilized zebrafish embryo assessed as effect on trunk development at 50 uM measured after 24 hrs by microscopic analysis; design: species or system Danio rerio; conditions: in vivo
# In short: (§1)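 Embryos raised at 28 °C to 24 hpf, then exposed to 50 μM in 1% DMSO in water (vehicle control) for 24 h; larvae examined and photographed by light microscopy for developmental morphology.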
# [3] = Toxicity in 24 hrs post fertilized zebrafish embryo assessed as effect on heart development at 50 uM measured after 24 hrs by microscopic analysis; design: species or system Danio rerio; conditions: in vivo; in short: as §1
# [4] = Selectivity index, ratio of IC50 for human CCD-112CoN cells to IC50 for human HT-29 cells
# [5] = organism: Danio rerio; assay: Effect on caspase 7 level in zebrafish at 0.6 to 15 uM by Western blot analysis; assay type: functional, organism-based
# In short: (§2)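 Zebrafish larvae at 72 hpf exposed for 3 h to a range of concentrations, frozen on dry ice and homogenised; BCA protein assay, 20 μg on 10% Bis-Tris SDS-PAGE, PVDF transfer, 3% BSA block, primary antibody overnight, secondary 1 h, chemiluminescent detection, densitometry.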
# [6] = system: MCF7; assay: Cytotoxicity against human MCF7 cells assessed as reduction in cell viability measured after 72 hrs by SRB assay; assay type: functional, cell-based; conditions: for IC50: MCF7, 72 h
# [7] = system: DU-145; assay: Induction of apoptosis in human DU145 cells assessed assessed as increase in caspase 7 expression at 0.05 to 50 uM after 12 hrs by Western blot analysis; assay type: functional, cell-based
# In short: (§3)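 DU-145 cells in DMEM treated 0.05–50 μM for 12 h, DMSO/water vehicle control; lysates quantified by BCA, 20 μg protein on 10% Bis-Tris SDS-PAGE, transferred to PVDF, blocked with 3% BSA, primary antibody overnight, secondary 1 h, chemiluminescent detection, band densitometry; three independent assays, one-way ANOVA with Dunnett's test.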
# [8] = Toxicity in 24 hrs post fertilized zebrafish embryo assessed as effect on tail development at 50 uM measured after 24 hrs by microscopic analysis; design: species or system Danio rerio; conditions: in vivo; in short: as §1
# [9] = system: MDA-MB-231; assay: Cytotoxicity against human MDA-MB-231 cells assessed as reduction in cell viability measured after 72 hrs by SRB assay; assay type: functional, cell-based; conditions: MDA-MB-231, 72 h
# [10] = system: DU-145; assay: Induction of ROS generation in human DU145 cells at 0.5 to 50 uM measured after 5 hrs by DCFHDA probe based fluorescence assay; assay type: functional, cell-based
# In short: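 DU-145 cells seeded at 5×10^4/mL, treated 0.5–50 μM, incubated at 37 °C for 5 h; DCFH-DA 10 μM added; fluorescence at excitation 485 / emission 530 nm vs DMSO control; triplicate, two independent experiments, one-way ANOVA with Dunnett's test.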
# [11] = Toxicity in zebrafish assessed as effect on intracellular calcium level at 50 uM measured after 5 hrs by Fura-2/AM dye based fluorescence assay; assay type: cell-based, Danio rerio; conditions: in vivo
# [12] = system: DU-145; assay: Induction of apoptosis in human DU145 cells assessed assessed as caspase 3/7 activity after 5 hrs by caspase-Glo 3/7 reagent based luminescence assay; assay type: functional, cell-based
# In short: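 DU-145 cells at 1×10^4 per well treated 0.08–8 μM for 5 h, DMSO/water vehicle; Caspase-Glo 3/7 reagent added, 2 h incubation, luminescence read; three independent assays, one-way ANOVA with Dunnett's test.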
# [13] = system: DU-145; assay: Induction of apoptosis in human DU145 cells assessed assessed as increase in caspase 3 expression at 0.05 to 50 uM after 12 hrs by Western blot analysis; assay type: functional, cell-based; in short: as §3
# [14] = Toxicity in 24 hrs post fertilized zebrafish embryo assessed as effect on vasculature at 50 uM measured after 24 hrs by microscopic analysis; design: species or system Danio rerio; conditions: in vivo; in short: as §1
# [15] = system: HT-29; assay: Cytotoxicity against human HT-29 cells assessed as reduction in cell viability measured after 72 hrs by SRB assay; assay type: functional, cell-based
# [16] = system: DU-145; assay: Decrease in ICAM1 expression in human DU145 cells after 12 hrs by Western blot analysis; assay type: functional, cell-based; in short: as §3
# [17] = system: DU-145; assay: Induction of mitochondrial membrane potential loss in human DU145 cells after 2 hrs by JC1 staining based fluorescence assay; assay type: functional, cell-based; conditions: DU-145, 2 h
# [18] = system: PC-3; assay: Cytotoxicity against human PC3 cells assessed as reduction in cell viability measured after 72 hrs by SRB assay; assay type: functional, cell-based
# [19] = Cytotoxicity against human CCD-112CoN cells assessed as reduction in cell viability measured after 72 hrs by SRB assay; assay type: cell-based
# [20] = system: DU-145; assay: Induction of apoptosis in human DU145 cells assessed as cell shrinkage at 0.003 to 0.3 uM measured upto 72 hrs by microscopic analysis; assay type: functional, cell-based
# [21] = system: DU-145; assay: Induction of apoptosis in human DU145 cells assessed as increase in PARP1 protein expression at 5 to 50 uM measured after 12 hrs by Western blot analysis; assay type: functional, cell-based; in short: as §3
# [22] = system: DU-145; assay: Induction of apoptosis in human DU145 cells assessed as reduction in Bcl2 protein expression at 5 to 50 uM measured after 12 hrs by Western blot analysis; assay type: functional, cell-based; in short: as §3
# [23] = system: DU-145; assay: Induction of apoptosis in human DU145 cells assessed as cell detachment from monolayer surface at 0.003 to 0.3 uM measured upto 72 hrs by microscopic analysis; assay type: functional, cell-based
# [24] = organism: Danio rerio; assay: Effect on NF-KappaB p50 expression in zebrafish at 0.6 to 15 uM by Western blot analysis; assay type: functional, organism-based; in short: as §2
# [25] = system: DU-145; assay: Decrease in NF-KappaB p50 subunit expression in human DU145 cells at 0.05 to 50 uM measured after 12 hrs by Western blot analysis; assay type: functional, cell-based; in short: as §3
# [26] = system: DU-145; assay: Cell cycle arrest in human DU145 cells assessed as decrease in G1 phase population at 0.005 to 5 uM after 24 hrs by RNase/propidium iodide staining based FACScalibur flow cytometry analysis; assay type: functional
# In short: (§4)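 DU-145 cells in 6-cm plates treated 0.005–5 μM for 24 h; trypsinised, fixed in 70% ethanol, RNase incubation 1 h at 37 °C, propidium iodide stained; flow cytometry, excitation 488 nm, emission 617 nm; percentage of cells per phase vs control; two independent experiments.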
# [27] = organism: Danio rerio; assay: Downregulation of IKKalpha expression in zebrafish at 0.6 to 15 uM by Western blot analysis; assay type: functional, organism-based; in short: as §2
# [28] = system: DU-145; assay: Induction of apoptosis in human DU145 cells assessed as decrease in number of cells at 0.003 to 0.3 uM measured upto 72 hrs by microscopic analysis; assay type: functional, cell-based
# [29] = organism: Danio rerio; assay: Effect on IKKbeta expression in zebrafish at 0.6 to 15 uM by Western blot analysis; assay type: functional, organism-based; in short: as §2
# [30] = Toxicity in 24 hrs post fertilized zebrafish embryo assessed as effect on brain development at 50 uM measured after 24 hrs by microscopic analysis; design: species or system Danio rerio; conditions: in vivo; in short: as §1
# [31] = system: DU-145; assay: Decrease in IKK alpha expression in human DU145 cells measured after 12 hrs by Western blot analysis; assay type: functional, cell-based; in short: as §3
# [32] = biological target: Sodium/potassium-transporting ATPase (Homo sapiens) (UniProt P05023+P14415+P05026+P50993+P54709+P13637+Q13733+P54710); assay: Inhibition of Na+/K+ ATPase pump in human DU145 cells assessed as increase in intracellular calcium level at 50 uM measured after 5 hrs by Fura-2/AM dye based fluorescence assay; assay type: cell-based
# In short: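 DU-145 cells at 1×10^4 per well treated 5 h (0–50 μM), DMSO/water negative control; medium removed, loaded with 5 μM fura-2 AM then 2.5 mM probenecid; intracellular Ca2+ from emission 510 nm ratio at 340/380 nm excitation; two independent experiments.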
# [33] = system: DU-145; assay: Cell cycle arrest in human DU145 cells assessed as increase in sub-G1 phase population at 0.005 to 5 uM after 24 hrs by RNase/propidium iodide staining based FACScalibur flow cytometry analysis; assay type: functional; in short: as §4
# [34] = system: DU-145; assay: Decrease in IKKbeta expression in human DU145 cells measured after 12 hrs by Western blot analysis; assay type: functional, cell-based; in short: as §3
# [35] = system: DU-145; assay: Decrease in NF-KappaB p65 subunit expression in human DU145 cells at 0.05 to 50 uM measured after 12 hrs by Western blot analysis; assay type: functional, cell-based; in short: as §3
# [36] = organism: Danio rerio; assay: Downregulation of NF-kappaB p65 expression in zebrafish at 0.6 to 15 uM by Western blot analysis; assay type: functional, organism-based; in short: as §2
# [37] = system: DU-145; assay: Cytotoxicity against human DU145 cells assessed as reduction in cell viability measured after 48 hrs by SRB assay; assay type: functional, cell-based; conditions: DU-145, 48 h
# In short: (§5)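 DU-145 cells seeded at 5×10^4 cells/mL, compound 30–3×10^-4 μM for 24 or 48 h at 37 °C, 5% CO2; TCA fixation, 0.4% SRB staining, Tris-base solubilisation, absorbance 515 nm; timed IC50 by non-linear regression.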
# [38] = system: DU-145; assay: Cytotoxicity against human DU145 cells assessed as reduction in cell viability measured after 24 hrs by SRB assay; assay type: functional, cell-based; conditions: DU-145, 24 h; in short: as §5
# [39] = system: HeLa; assay: Cytotoxicity against human HeLa cells assessed as reduction in cell viability measured after 72 hrs by SRB assay; assay type: functional, cell-based
# [40] = system: DU-145; assay: Cytotoxicity against human DU145 cells assessed as reduction in cell viability measured after 72 hrs by SRB assay; assay type: functional, cell-based
# [41] = system: DU-145; assay: Induction of apoptosis in human DU145 cells assessed as increase in apoptotic cells at 0.003 to 0.3 uM measured upto 72 hrs by microscopic analysis; assay type: functional, cell-based
# [42] = Toxicity in 24 hrs post fertilized zebrafish embryo assessed as effect on gut development at 50 uM measured after 24 hrs by microscopic analysis; design: species or system Danio rerio; conditions: in vivo; in short: as §1
# [43] = organism: Danio rerio; assay: Increase in caspase 3 level in zebrafish at 0.6 to 15 uM by Western blot analysis; assay type: functional, organism-based; in short: as §2
# [44] = Toxicity in 24 hrs post fertilized zebrafish embryo assessed as developmental delay at 50 uM measured after 24 hrs by microscopic analysis; design: species or system Danio rerio; conditions: in vivo; in short: as §1
compound,measurement,setting,value
C[C@H]1O[C@@H](O[C@H]2CC[C@]3(C)[C@H]4CC[C@]5(C)[C@@H](C6=CC(=O)OC6)CC[C@]5(O)[C@@H]4CC[C@]3(O)C2)C[C@H](O)[C@@H]1O[C@@H]1O[C@H](CO)[C@@H](O)[C@H](O)[C@H]1O,Activity,[1],Active
same,Activity,[2],Non-Toxic
same,Activity,[3],Non-Toxic
same,Ratio IC50,[4],22.5
same,Activity,[5],inactive
same,Activity,[6],Dose-dependent effect
same,IC50,[6],100 nM
same,Activity,[7],Active
same,Activity,[8],Non-Toxic
same,IC50,[9],200 nM
same,Activity,[10],Active
same,Activity,[11],Non-Toxic
same,Activity,[12],Dose-dependent effect
same,Activity,[13],Active
same,Activity,[14],Non-Toxic
same,Activity,[15],Dose-dependent effect
same,IC50,"[15]; HT-29, 72 h",120 nM
same,Activity,[16],Dose-dependent effect
same,IC50,[17],300 nM
same,Activity,[18],Dose-dependent effect
same,IC50,"[18]; PC-3, 72 h",200 nM
same,IC50,[19],2700 nM
same,Activity,[20],Active
same,Activity,[21],Active
same,Activity,[22],Active
same,Activity,[23],Active
same,Activity,[24],inactive
same,inhibition,[25],Active
same,Activity,[26],Active
same,Activity,[27],Active
same,Activity,[28],Active
same,Activity,[29],inactive
same,Activity,[30],Non-Toxic
same,inhibition,[31],Dose-dependent effect
same,inhibition,[32],Active
same,Activity,[33],Active
same,inhibition,[34],Dose-dependent effect
same,inhibition,[35],Active
same,Activity,[36],Active
same,IC50,[37],1200 nM
same,IC50,[38],11200 nM
same,Activity,[39],Dose-dependent effect
same,IC50,[39],190 nM
same,Activity,[40],Dose-dependent effect
same,IC50,"[40]; DU-145, 72 h",80 nM
same,Activity,[41],Active
same,Activity,[42],Non-Toxic
same,Activity,[43],Active
Cc1c2ccncc2c(C)c2c1[nH]c1ccccc12 [ELLIPTECINE],IC50,[6],800 nM
C[C@@H]1C[C@@H]([C@H](O)CC2CC(=O)NC(=O)C2)C(=O)[C@@H](C)C1 [CYCLOHEXIMIDE],Activity,[44],Toxic
